From PMC6039301 (Journal of medicinal chemistry, 2017)
Entries after “also recorded” stand apart in the source; their conditions may differ.

What was measured:
[1] = test system: ER-positive MCF-7 breast cancer cells; experiment: Cell proliferation assay; format: cell-based; settings: for Cell proliferation (CP), percent of vehicle control (antiproliferative efficacy): MCF-7, 3 μM, 6 days, maximum suppression ca. 20%; for IC50: Homo sapiens, MCF7, read-out: IC50 antiproliferative activity
[2] = test system: ERα levels in MCF-7 breast cancer cells; experiment: In-cell western assay for ERα level; format: cell-based; settings: MCF-7, 3 μM, 24 h
Procedure, shortened: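 MCF-7 cells seeded at 3000 cells/well, exposed to test compound at a single 3 μM concentration for 24 h. Cells fixed in 4% formaldehyde, permeabilized with 0.1% Triton X-100, blocked, then probed overnight at 4 °C with rabbit anti-ERα (HC-20). IRDye 800 secondary and Cell Tag 700 were used, with ERα signal normalized to Cell Tag. Reported as percent of vehicle; mean of ≥3 independent experiments.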

ERα levels = experiment: Western blot analysis of ERα; format: cell-based; settings: 3×10^−6 M, 24 h (Figure 6B)
Procedure, shortened: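 Cells treated 24 h with test compound at 3×10−10, 3×10−8 or 3×10−6 M; E2 (1×10−8 M) and tamoxifen (3×10−6 M) were reference treatments. Whole-cell extracts made with protease and phosphatase inhibitors, separated on 10% SDS-PAGE and transferred to nitrocellulose. Probed for ERα (F10 antibody) and β-actin. Band levels expressed as percent of vehicle.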

[3] = target: T1, full-length human estrogen receptor alpha (ERα) (Homo sapiens, UniProt P03372); settings: cited from earlier work
T1 sequence (P03372 1-595): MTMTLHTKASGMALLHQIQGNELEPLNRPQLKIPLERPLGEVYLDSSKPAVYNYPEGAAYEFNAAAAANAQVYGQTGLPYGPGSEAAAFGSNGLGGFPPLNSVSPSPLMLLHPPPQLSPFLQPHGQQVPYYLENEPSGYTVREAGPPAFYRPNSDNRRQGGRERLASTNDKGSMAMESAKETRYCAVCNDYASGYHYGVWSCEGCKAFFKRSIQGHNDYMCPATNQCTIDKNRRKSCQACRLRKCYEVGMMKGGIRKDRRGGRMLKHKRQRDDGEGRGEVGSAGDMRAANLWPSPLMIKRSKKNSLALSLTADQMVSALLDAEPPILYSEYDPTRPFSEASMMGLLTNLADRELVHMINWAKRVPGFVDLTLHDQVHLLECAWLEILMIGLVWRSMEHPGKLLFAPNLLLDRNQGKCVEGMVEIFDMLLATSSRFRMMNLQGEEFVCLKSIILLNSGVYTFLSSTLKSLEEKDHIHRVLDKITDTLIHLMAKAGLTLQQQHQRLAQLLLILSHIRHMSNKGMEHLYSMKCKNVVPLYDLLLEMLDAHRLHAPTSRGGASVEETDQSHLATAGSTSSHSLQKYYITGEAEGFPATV

Row | Compound | Cell proliferation (CP), percent of vehicle control (antiproliferative efficacy) [1] | ERα level, percent of vehicle control (ERα downregulating efficacy) [2] | also measured
1 | CC(C)CCCCCOC(=O)/C=C/c1ccc(C(=C2C3CC4CC(C3)CC2C4)c2ccc(O)cc2)cc1 [Compound 10, 6-Methylheptyl (E)-3-(4-(((1r,3r,5R,7S)-Adamantan-2-ylidene)(4-hydroxyphenyl)methyl)phenyl)acrylate] | no anti-proliferative activity | good to very good | 
2 | O=C(O)/C=C/c1ccc(C(=C2C3CC4CC(C3)CC2C4)c2ccc(O)cc2)cc1 [Compound 5, (E)-3-(4-(((1r,3r,5R,7S)-Adamantan-2-ylidene)(4-hydroxyphenyl)methyl)phenyl)acrylic acid] |  |  | IC50 [1]: 31 nM
3 | O=C(/C=C/c1ccc(C(=C2C3CC4CC(C3)CC2C4)c2ccc(O)cc2)cc1)N(CCO)CCO [Compound 31, (E)-3-(4-(((1r,3r,5R,7S)-Adamantan-2-ylidene)(4-hydroxyphenyl)methyl)phenyl)-N,N-bis(2-hydroxyethyl)acrylamide] | relatively unimpressive | relatively unimpressive | 
4 | CC/C(=C(\c1ccc(O)cc1)c1ccc(OCCN(C)C)cc1)c1ccccc1 [hydroxytamoxifen, 4-hydroxytamoxifen] |  |  | effect on cellular ERα level (Western blot) (ERα levels): upregulate ERα levels
5 | CCCCNC(=O)/C=C/c1ccc(C(=C2C3CC4CC(C3)CC2C4)c2ccc(O)cc2)cc1 [Compound 18, (E)-3-(4-(((1r,3r,5R,7S)-Adamantan-2-ylidene)(4-hydroxyphenyl)methyl)phenyl)-N-butylacrylamide] | good efficacies | good efficacies | 
6 | O=C(/C=C/c1ccc(C(=C2C3CC4CC(C3)CC2C4)c2ccc(O)cc2)cc1)NCCCO [Compound 21, (E)-3-(4-(((1r,3r,5R,7S)-Adamantan-2-ylidene)(4-hydroxyphenyl)methyl)phenyl)-N-(3-hydroxypropyl)acrylamide] | equivalent to that of the parent acid 5; also recorded: comparable to that of fulvestrant | good and similar to that of the parent 5; also recorded: comparable to that of fulvestrant | IC50 [1]: 1.9 nM
7 | NCCNC(=O)/C=C/c1ccc(C(=C2C3CC4CC(C3)CC2C4)c2ccc(O)cc2)cc1 [Compound 24, (E)-3-(4-(((1r,3r,5R,7S)-Adamantan-2-ylidene)(4-hydroxyphenyl)methyl)phenyl)-N-(2-aminoethyl)acrylamide] |  |  | IC50 [1]: 10 nM
8 | NCCCCNC(=O)/C=C/c1ccc(C(=C2C3CC4CC(C3)CC2C4)c2ccc(O)cc2)cc1 [Compound 26, (E)-3-(4-(((1r,3r,5R,7S)-Adamantan-2-ylidene)(4-hydroxyphenyl)methyl)phenyl)-N-(4-aminobutyl)acrylamide] |  | good | 
9 | CCCCOC(=O)/C=C/c1ccc(C(=C2C3CC4CC(C3)CC2C4)c2ccc(O)cc2)cc1 [Compound 9, Butyl (E)-3-(4-(((1r,3r,5R,7S)-Adamantan-2-ylidene)(4-hydroxyphenyl)methyl)phenyl) acrylate] |  | good to very good | 
10 | O=C(/C=C/c1ccc(C(=C2C3CC4CC(C3)CC2C4)c2ccc(O)cc2)cc1)NCCO [Compound 20, (E)-3-(4-(((1r,3r,5R,7S)-Adamantan-2-ylidene)(4-hydroxyphenyl)methyl)phenyl)-N-(2-hydroxyethyl)acrylamide] | impressive efficacies | impressive efficacies | IC50 [1]: 2.4 nM
11 | N#C/C=C/c1ccc(C(=C2C3CC4CC(C3)CC2C4)c2ccc(O)cc2)cc1 [Compound 14, (E)-3-(4-(((1r,3r,5R,7S)-Adamantan-2-ylidene)(4-hydroxyphenyl)methyl)phenyl) acrylonitrile] | matching that of vehicle control; also recorded: no anti-proliferative activity | very effective | 
12 | CCCNS(=O)(=O)/C=C/c1ccc(C(=C2C3CC4CC(C3)CC2C4)c2ccc(O)cc2)cc1 [Compound 15, (E)-2-(4-(((1r,3r,5R,7S)-Adamantan-2-ylidene)(4-hydroxyphenyl)methyl)phenyl)-N-propylethene-1-sulfonamide] | only modest | only modest | 
13 | CCCCCC(=O)/C=C/c1ccc(C(=C2C3CC4CC(C3)CC2C4)c2ccc(O)cc2)cc1 [Compound 6, (E)-1-(4-(((1r,3r,5R,7S)-Adamantan-2-ylidene)(4-hydroxyphenyl)methyl)phenyl)oct-1-en-3-one] | some efficacy | some efficacy | 
14 | NC(=O)/C=C/c1ccc(C(=C2C3CC4CC(C3)CC2C4)c2ccc(O)cc2)cc1 [Compound 16, (E)-3-(4-(((1r,3r,5R,7S)-Adamantan-2-ylidene)(4-hydroxyphenyl)methyl)phenyl)acrylamide] | Least good | Least good | 
15 | NCCCNC(=O)/C=C/c1ccc(C(=C2C3CC4CC(C3)CC2C4)c2ccc(O)cc2)cc1 [Compound 25, (E)-3-(4-(((1r,3r,5R,7S)-Adamantan-2-ylidene)(4-hydroxyphenyl)methyl)phenyl)-N-(3-aminopropyl)acrylamide] |  | good | 
16 | C[C@]12CC[C@@H]3c4ccc(O)cc4C[C@@H](CCCCCCCCC[S+]([O-])CCCC(F)(F)C(F)(F)F)[C@H]3[C@@H]1CC[C@@H]2O (some centres unmarked) [Fulvestrant, fulvestrant, reference compound] |  | 20% | 
17 | O=C(/C=C/c1ccc(C(=C2C3CC4CC(C3)CC2C4)c2ccc(O)cc2)cc1)NCC(F)(F)F [Compound 28, (E)-3-(4-(((1r,3r,5R,7S)-Adamantan-2-ylidene)(4-hydroxyphenyl)methyl)phenyl)-N-(2,2,2-trifluoroethyl)acrylamide] | Least good | Least good | 
18 | O=C(/C=C/c1ccc(C(=C2C3CC4CC(C3)CC2C4)c2ccc(O)cc2)cc1)OCCCCO [Compound 13, 4-Hydroxybutyl (E)-3-(4-(((1r,3r,5R,7S)-Adamantan-2-ylidene)(4-hydroxyphenyl)methyl)phenyl)acrylate] |  | good to very good | 
19 | COC(=O)/C=C/c1ccc(C(=C2C3CC4CC(C3)CC2C4)c2ccc(O)cc2)cc1 [Compound 7, Methyl (E)-3-(4-(((1r,3r,5R,7S)-Adamantan-2-ylidene)(4-hydroxyphenyl)methyl)phenyl) acrylate] | no anti-proliferative activity |  | 
20 | O=C(/C=C/c1ccc(C(=C2C3CC4CC(C3)CC2C4)c2ccc(O)cc2)cc1)NCCCCCO [Compound 23, (E)-3-(4-(((1r,3r,5R,7S)-Adamantan-2-ylidene)(4-hydroxyphenyl)methyl)phenyl)-N-(5-hydroxypentyl)acrylamide] | equivalent to that of the parent acid 5 | good and similar to that of the parent 5 | IC50 [1]: 10 nM
21 | CCCCN(C)C(=O)/C=C/c1ccc(C(=C2C3CC4CC(C3)CC2C4)c2ccc(O)cc2)cc1 [Compound 29, (E)-3-(4-(((1r,3r,5R,7S)-Adamantan-2-ylidene)(4-hydroxyphenyl)methyl)phenyl)-N-butyl-N-methylacrylamide] | very poor efficacies | very poor efficacies | 
22 | Oc1ccc(C(=C2C3CC4CC(C3)CC2C4)c2ccc(O)cc2)cc1 [parent bisphenolic adamantyl-core] |  |  | binding affinity for ERα, fold higher than that of estradiol (E2) [3]: ca. 3 fold; Ki ([3]; read-out: Ki for ERα, corresponds to the affinity relative to E2): 0.07 nM
